Compound activity deposited in PubChem by several laboratories.
bCat KO growth = beta-catenin-lacking colon tumor cell growth suppression; HCT116 beta-catenin knockout viability, CellTiter-Glo, 60 h; hits give low values; viability, % at 10 µM; actives 1.5% (n = 140,000); AID 818;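 active = viability at or under a set limit, the compound median less 4 SD, cut at about 6% in these data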;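 also: 0% = Hyamine 1622 control at 20 µM and 100% = untreated cell control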
PTEN del growth = growth suppressors of cells with PTEN tumor suppressor deletion; actives 1.2% (n = 140,000); viability, % at 10 µM; HCT116 PTEN-null viability, CellTiter-Glo, 60 h; hits give low values;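 active = viability at or below a set limit, 4 SD under the median of all tested compounds, cut at about 3.7% in these data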;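 also: PTEN knockout HCT116 line with beta catenin targeted HCT116 as companion control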
Cav32 inh = blocks human Cav3.2 T-type calcium channel. Cav3.2-expressing cells, Fluo-4 calcium fluorescence FDSS; hits give low values. B-score at 10 µM. actives 4% (n = 100,000). AID 449739;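 active = single-dose well whose peak fluorescence ratio is a statistical outlier from its plate by either plate-standardised score or position-corrected B-score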
Lung fibro prol = blocks proliferation of human lung fibroblasts; LL 47 human lung fibroblast viability, ATP luminescence; hits give low values; actives 1.1% (n = 85,000); AID 719; viability, % at 10 µM;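 active = viability at or below 50% in the single dose screen; inactive = viability above 50%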;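 also: compound exposure lasted 72 h before the ATP readout; 100% = median luminescence of untreated cell-only wells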
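Times – overnight cell rest, 72 h compound treatment at 37 °C · Test system – human lung fibroblast line LL 47, low passage · Amount – 1,150 cells in each well · Controls – cell-only wells, no compound · Doses – 0.1% DMSO in all compound wells · Measured by – CellTiter-Glo luminescence · Buffer or medium – IMEM plus 15% FBS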
H69AR inhibit = blocks growth of human H69AR lung tumor cells; viability, % at 10 µM; H69AR lung tumor viability, ATP luminescence, 72 h; hits give low values; actives 6% (n = 85,000);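 active = viability at or below 40%; inactive = viability above 40%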;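 also: multidrug resistant small cell line overexpressing MRP-1 efflux transporter; 100% = mean luminescence of untreated control wells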
HUVEC prolif 384 = inhibitors of human endothelial cell proliferation; viability, % at 10 µM (by protocol); AID 648; HUVEC proliferation, CellTiter-Glo luminescence, 72 h; hits give low values; actives 1.1% (n = 86,000);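 active = viability at or below 30%; inactive = viability above 30%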;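 also: 100% = median luminescence of DMSO-only cell control wells on each plate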
Starred values were filed as active, the others as inactive. A selection: hits, their analogues and other compounds. The true share with any hit is near 7.1%.

Results for CCc1ccc(-c2nc(CN3CCC(C(=O)N4CCN(c5ccccn5)CC4)CC3)c(C)o2)cc1 ?
bCat KO growth: 1.9*; PTEN del growth: 1.1*; Lung fibro prol: 95.5; H69AR inhibit: 38.7*; HUVEC prolif 384: 31.3

Results for COc1cc(OC)cc(C(=O)N2CCC(n3c(C)nc4cc(F)ccc43)CC2)c1 ?
bCat KO growth: 102.4; PTEN del growth: 96.1; Lung fibro prol: 96.2; H69AR inhibit: 72.6; HUVEC prolif 384: 102.6

What do the screens show for `C=CCn1c(SCC#N)nc2c(c1=O)C(C)(C)Cc1ccccc1-2`?
bCat KO growth: 84.9; PTEN del growth: 68.4; Lung fibro prol: 107.4; H69AR inhibit: 69.1; HUVEC prolif 384: 98.1

What do the screens show for `CCc1ccc(NC(=O)C2C3/C=C\CCCCC32)cc1` (centres undefined)?
bCat KO growth: 92.6; PTEN del growth: 103.0

Results for CCOC(=O)Cc1csc(SCC(=O)Nc2cccc(Cl)c2)n1 ?
bCat KO growth: 89.1; PTEN del growth: 92.5; Cav32 inh: -3.81*; Lung fibro prol: 105.4; H69AR inhibit: 89.4; HUVEC prolif 384: 88.4

Results for Cc1ccccc1Nc1nc(N)nc(CN(C)Cc2ccccc2Cl)n1 ?
bCat KO growth: 77.0; PTEN del growth: 70.9

How did CCOC(=O)c1[nH]c2cc(OC)c(OC)cc2c1NC(=O)CN1CCN(c2ccc(OC)cc2)C(C)C1 (centres undefined) do in these assays?
bCat KO growth: 82.7; PTEN del growth: 68.2; Cav32 inh: -5.4*; Lung fibro prol: 100.3; H69AR inhibit: 59.5; HUVEC prolif 384: 85.2

Results for COc1ccc(N2CCN(C(=O)Cn3nnc(-c4ccc(OC)c(OC)c4)n3)CC2)cc1 ?
bCat KO growth: 78.1; PTEN del growth: 58.8; Cav32 inh: 0.126; Lung fibro prol: 100.4; H69AR inhibit: 14.7*; HUVEC prolif 384: 101.4

How did C=CCOC(=O)C1=C(C)NC(SCC)=C(C#N)C1c1ccc(Cl)cc1 (centres undefined) do in these assays?
bCat KO growth: 8.6; PTEN del growth: 7.9; Cav32 inh: -7.5*; Lung fibro prol: 83.8; H69AR inhibit: 69.9; HUVEC prolif 384: 53.8

Results for Cc1cc(Cl)ccc1OCCCC(=O)N/N=C/c1cccc([N+](=O)[O-])c1 ?
bCat KO growth: 84.5; PTEN del growth: 79.5

How did CCOc1ccc(C(=O)Nc2c3c(nn2C(C)(C)C)CSC3)cc1OCC do in these assays?
bCat KO growth: 96.0; PTEN del growth: 96.3; Cav32 inh: -3.33*; Lung fibro prol: 108.5; H69AR inhibit: 101.2; HUVEC prolif 384: 96.3

Results for O=C(c1cc(C2CC2)nc2ccc(Br)cc12)N1N=C(C(F)F)CC1(O)C(F)F (centres undefined) ?
bCat KO growth: 19.4; PTEN del growth: 5.9; Cav32 inh: -7.46*; Lung fibro prol: 54.0; H69AR inhibit: 16.7*; HUVEC prolif 384: 28.6*

How did O=C(Nc1cnc2ccccc2c1)C1COc2ccccc2O1 (centres undefined) do in these assays?
bCat KO growth: 108.4; PTEN del growth: 101.2; Cav32 inh: -11.6*; Lung fibro prol: 105.4; H69AR inhibit: 84.5; HUVEC prolif 384: 93.3

Results for COc1ccc(Br)cc1C(=O)Nc1ccccc1-c1ccccc1 ?
bCat KO growth: 91.6; PTEN del growth: 95.6; Cav32 inh: -4.61

Results for Cc1cccc(C)c1N1CCN(c2ccc3nnc(C(F)(F)F)n3n2)CC1 ?
bCat KO growth: 41.8; PTEN del growth: 38.3; Cav32 inh: -0.863; Lung fibro prol: 90.0; H69AR inhibit: 24.7*; HUVEC prolif 384: 12.6*

What do the screens show for `COc1ccc(Br)cc1[C@H]1[C@H]2C=CC[C@@H](C)[C@@H]2C(=O)N1Cc1ccccc1`?
Cav32 inh: 0.309

What do the screens show for `CCOC(=O)Cn1nnnc1C(C(C)C)N(Cc1cccs1)Cc1cc2cc(C)ccc2[nH]c1=O` (centres undefined)?
bCat KO growth: 60.8; PTEN del growth: 43.1; Cav32 inh: -2.09; Lung fibro prol: 97.0; H69AR inhibit: 41.1; HUVEC prolif 384: 68.6

Results for O=C(NCc1nc2ccccc2[nH]1)C1=C[C@H](c2coc3ccccc3c2=O)C[C@H](OCCCCO)O1 ?
Cav32 inh: -0.0136

Results for Cc1ccc(S(=O)(=O)NC2CCOC(C)(C)C2)cc1 (centres undefined) ?
bCat KO growth: 91.6; PTEN del growth: 92.4; Cav32 inh: -0.0822; Lung fibro prol: 102.8; H69AR inhibit: 71.5; HUVEC prolif 384: 89.2

What do the screens show for `O=C(NCCCN1CCN(CCCNC(=O)c2ccc(F)cc2)CC1)c1ccc(F)cc1`?
bCat KO growth: 73.8; PTEN del growth: 72.2; Cav32 inh: 1.58; Lung fibro prol: 100.3; H69AR inhibit: 97.4; HUVEC prolif 384: 96.5

How did Cc1ccc(S(=O)(=O)c2nc(-c3ccc(F)cc3)oc2SCC(=O)NCC2CCCO2)cc1 (centres undefined) do in these assays?
bCat KO growth: 37.8; PTEN del growth: 25.2; Cav32 inh: 0.797; Lung fibro prol: 62.4; H69AR inhibit: 28.5*; HUVEC prolif 384: 71.4

How did Cc1cc(C)cc(NS(=O)(=O)c2ccc(NC(=O)C3CCCCC3C(=O)O)cc2)c1 (centres undefined) do in these assays?
bCat KO growth: 95.6; PTEN del growth: 94.7

How did COC(=O)C(NC(=O)c1ccccc1Cl)(Nc1ncc(S(=O)(=O)c2ccc([N+](=O)[O-])cc2)s1)C(F)(F)F (centres undefined) do in these assays?
bCat KO growth: 76.4; PTEN del growth: 70.7; Cav32 inh: -8.55*

Results for Cc1ccccc1C(=O)/C=C1\NC(=O)CS1 ?
bCat KO growth: 92.3; PTEN del growth: 100.7; Cav32 inh: 0.475; Lung fibro prol: 103.4; H69AR inhibit: 86.9; HUVEC prolif 384: 102.5

How did COCCN1C(=O)C(O)=C(C(=O)c2ccco2)C1c1cccc(Oc2ccccc2)c1 (centres undefined) do in these assays?
bCat KO growth: 95.7; PTEN del growth: 94.0; Cav32 inh: -3.78*; Lung fibro prol: 98.7; H69AR inhibit: 89.0; HUVEC prolif 384: 99.5

How did CCOC(=O)c1sc2nc(SCC#N)n(CC3CCCO3)c(=O)c2c1C (centres undefined) do in these assays?
bCat KO growth: 6.0*; PTEN del growth: 10.8; Cav32 inh: -0.474; Lung fibro prol: 98.8; H69AR inhibit: 87.2; HUVEC prolif 384: 132.8

What do the screens show for `COc1ccccc1CCNCc1ccc(OC)c(OCc2ccccc2)c1`?
bCat KO growth: 20.4; PTEN del growth: 15.9; Cav32 inh: -4.76*

Results for OC(CNCCc1ccc(C(F)(F)F)cc1)COc1cccc2ccccc12 (centres undefined) ?
bCat KO growth: 1.7*; PTEN del growth: 1.7*

How did COc1ccc(-c2nc(CSCC(=O)NC3CCCc4ccccc43)c(C)o2)cc1OC (centres undefined) do in these assays?
bCat KO growth: 76.8; PTEN del growth: 63.5; Cav32 inh: -3.3; Lung fibro prol: 94.8; H69AR inhibit: 73.2; HUVEC prolif 384: 108.7

What do the screens show for `Cc1cc(N2CCCCC2)n2ncc(-c3ccccc3)c2n1`?
bCat KO growth: 76.1; PTEN del growth: 72.9; Cav32 inh: 0.742; Lung fibro prol: 86.9; H69AR inhibit: 38.2*; HUVEC prolif 384: 81.0
